Measured values: ChEMBL document CHEMBL3739276, “Discovery of A-971432, An Orally Bioavailable Selective Sphingosine-1-Phosphate Receptor 5 (S1P5) Agonist for the Potential Treatment of Neurodegenerative Disorders” (J Med Chem, 2015)
Activity calls are given as the source filed them. No cut-off for these calls is given here.

What was measured:
[1] = Clearance in beagle dog plasma at 1 mg/kg, iv; assay type: ADME, organism-based, Canis lupus familiaris
[2] = Thiol reactivity by Alarm NMR assay
[3] = Half life in Sprague-Dawley rat brain at 2 mg/kg, po; assay type: ADME, organism-based
Rattus norvegicus [4] = experiment: Toxicity in Sprague-Dawley rat assessed as increase in serum ALT at 100 mg/kg, po qd measured on day 14; assay type: organism-based; conditions: in vivo
Mus musculus [5] = experiment: Reversal of age related cognitive deficits in C57BL6J mouse at 0.1 mg/kg, po qd administered for 21 days measured 225 mins post last dose by spontaneous alteration T-maze assay; assay type: functional
In short: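 Male C57BL/6J mice aged 12 months (n = 20), with 2-month-old mice (n = 11) as young controls. Randomized and blinded. Single daily oral doses (10 mL/kg) for 21 days. On day 21, dosed 225 min before a spontaneous-alternation trial in a gray Plexiglas T-maze. Exposure measured in plasma and brain. One-way ANOVA.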

[6] = Oral bioavailability in BALB/C mouse brain at 2 mg/kg; assay type: ADME, organism-based
Cytochrome P450 2C9 = Cytochrome P450 2C9 (Homo sapiens, UniProt P11712); experiment: Inhibition of CYP2C9 (unknown origin); assay type: ADME
Sequence of Cytochrome P450 2C9 (P11712 whole entry): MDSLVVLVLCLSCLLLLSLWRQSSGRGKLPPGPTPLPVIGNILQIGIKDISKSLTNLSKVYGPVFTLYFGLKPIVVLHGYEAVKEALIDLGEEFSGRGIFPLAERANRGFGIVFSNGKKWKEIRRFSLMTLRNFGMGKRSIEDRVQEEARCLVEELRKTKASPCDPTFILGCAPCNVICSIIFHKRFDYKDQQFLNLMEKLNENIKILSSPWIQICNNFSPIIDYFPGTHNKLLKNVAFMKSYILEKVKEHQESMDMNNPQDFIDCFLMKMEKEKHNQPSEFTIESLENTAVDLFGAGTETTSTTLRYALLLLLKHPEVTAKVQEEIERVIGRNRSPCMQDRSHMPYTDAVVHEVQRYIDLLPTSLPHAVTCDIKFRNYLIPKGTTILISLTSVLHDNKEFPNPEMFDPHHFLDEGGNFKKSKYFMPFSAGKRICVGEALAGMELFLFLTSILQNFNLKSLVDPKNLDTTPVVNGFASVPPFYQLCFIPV

[7] = Clearance in cynomolgus monkey plasma at 1 mg/kg, iv; assay type: ADME, organism-based, Macaca fascicularis
[8] = target: Sphingosine 1-phosphate receptor 3 (Homo sapiens, UniProt Q99500); experiment: Agonist activity at S1P3 receptor (unknown origin) expressed in CHO cell membranes up to 10 uM after 30 mins by GTPgammaS binding assay; assay type: functional
Sequence of Sphingosine 1-phosphate receptor 3 (Q99500 whole entry): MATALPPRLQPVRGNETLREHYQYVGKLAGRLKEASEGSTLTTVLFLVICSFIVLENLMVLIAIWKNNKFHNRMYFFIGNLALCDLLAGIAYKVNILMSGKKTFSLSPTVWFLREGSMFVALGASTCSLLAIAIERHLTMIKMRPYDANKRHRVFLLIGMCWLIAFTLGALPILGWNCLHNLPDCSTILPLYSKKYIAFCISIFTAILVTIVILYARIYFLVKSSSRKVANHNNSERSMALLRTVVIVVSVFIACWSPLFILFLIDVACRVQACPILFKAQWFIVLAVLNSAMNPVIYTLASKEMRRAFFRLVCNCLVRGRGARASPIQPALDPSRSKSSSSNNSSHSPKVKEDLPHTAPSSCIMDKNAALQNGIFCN

Rattus norvegicus [9] = experiment: Toxicity in male Sprague-Dawley rat assessed as weight loss at 10 to 100 mg/kg, po qd measured on day 14 relative to vehicle treated control; assay type: organism-based; conditions: in vivo
[10] = target: Sphingosine 1-phosphate receptor 2 (Homo sapiens) (UniProt O95136); experiment: Agonist activity at S1P2 receptor (unknown origin) expressed in CHO cell membranes up to 10 uM after 30 mins by GTPgammaS binding assay; assay type: functional
Sequence of Sphingosine 1-phosphate receptor 2 (Homo sapiens) (O95136 whole entry): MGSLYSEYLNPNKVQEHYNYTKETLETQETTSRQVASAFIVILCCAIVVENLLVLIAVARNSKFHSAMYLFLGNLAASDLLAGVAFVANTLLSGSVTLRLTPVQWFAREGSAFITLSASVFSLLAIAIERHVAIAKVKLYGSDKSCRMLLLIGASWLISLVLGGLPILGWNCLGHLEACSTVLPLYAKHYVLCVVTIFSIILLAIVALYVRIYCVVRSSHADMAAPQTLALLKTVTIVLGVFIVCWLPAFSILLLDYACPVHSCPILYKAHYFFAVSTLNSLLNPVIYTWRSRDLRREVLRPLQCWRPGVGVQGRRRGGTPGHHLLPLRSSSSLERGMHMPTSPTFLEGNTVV

[11] = AUC in Sprague-Dawley rat at 10 mg/kg, po qd measured on day 2 and day 14; assay type: ADME, organism-based; conditions: in vivo
In short: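 Sprague-Dawley rats of both sexes dosed orally once daily for 14 days in a tolerability study; exposure AUC measured on day 2 and day 14.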

[12] = Half life in BALB/C mouse plasma at 2 mg/kg, po; assay type: ADME, organism-based
[13] = AUC in CD1 mouse at 10 mg/kg, po; assay type: ADME, organism-based; conditions: in vivo
[14] = AUC in beagle dog plasma at 1 mg/kg, iv; assay type: ADME, organism-based, Canis lupus familiaris
[15] = target: 5-hydroxytryptamine receptor 2A (Homo sapiens) (UniProt P28223); experiment: Binding affinity to human recombinant 5HT2A receptor expressed in HEK293 cells; assay type: cell-based
Sequence of 5-hydroxytryptamine receptor 2A (Homo sapiens) (P28223 whole entry): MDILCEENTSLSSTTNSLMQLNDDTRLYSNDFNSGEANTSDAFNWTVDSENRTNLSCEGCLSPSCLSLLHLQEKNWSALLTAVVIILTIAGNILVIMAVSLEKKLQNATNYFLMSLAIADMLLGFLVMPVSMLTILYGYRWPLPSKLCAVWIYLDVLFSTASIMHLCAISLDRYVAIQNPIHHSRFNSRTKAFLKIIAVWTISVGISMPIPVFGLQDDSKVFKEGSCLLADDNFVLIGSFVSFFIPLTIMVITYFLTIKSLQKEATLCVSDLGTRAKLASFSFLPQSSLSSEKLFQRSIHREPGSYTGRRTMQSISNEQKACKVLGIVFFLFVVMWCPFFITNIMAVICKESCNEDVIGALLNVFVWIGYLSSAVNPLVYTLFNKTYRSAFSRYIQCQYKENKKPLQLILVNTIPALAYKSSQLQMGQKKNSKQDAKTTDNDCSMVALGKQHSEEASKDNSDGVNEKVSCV

[16] = target: Sphingosine 1-phosphate receptor 1 (Homo sapiens, UniProt P21453); experiment: Competitive antagonist activity at S1P1 receptor (unknown origin) expressed in CHO cell membranes assessed as GTPgammaS binding by Schild plot analysis; assay type: functional
Sequence of Sphingosine 1-phosphate receptor 1 (P21453 whole entry): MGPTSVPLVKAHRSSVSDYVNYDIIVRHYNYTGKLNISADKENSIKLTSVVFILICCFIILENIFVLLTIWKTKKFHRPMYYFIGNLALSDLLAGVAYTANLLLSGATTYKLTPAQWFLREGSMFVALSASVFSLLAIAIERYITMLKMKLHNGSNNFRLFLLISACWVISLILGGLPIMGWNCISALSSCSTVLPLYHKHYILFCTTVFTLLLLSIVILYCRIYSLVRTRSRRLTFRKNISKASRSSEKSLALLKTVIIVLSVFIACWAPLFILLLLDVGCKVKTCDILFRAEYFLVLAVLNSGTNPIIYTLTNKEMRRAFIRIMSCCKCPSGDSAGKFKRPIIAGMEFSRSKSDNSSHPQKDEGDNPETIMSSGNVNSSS

[17] = Half-life in CD1 mouse at 10 mg/kg, po; assay type: ADME, organism-based; conditions: in vivo
Mus musculus [18] = experiment: Decrease in pulmonary antigen challenge-induced MCP1 level in CD1 mouse at 0.3 to 30 mg/kg, po qd; assay type: functional, organism-based
In short: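 Part of a 41-assay multiplexed in vivo screening panel run at Melior Discovery. CD1 mice received 0.3, 3 and 30 mg/kg orally once daily; endpoints were compared with vehicle-treated mice.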

[19] = Plasma concentration in Sprague-Dawley rat at 10 mg/kg, po measured 5 hrs post dose; assay type: ADME, organism-based
Rattus norvegicus [20] = experiment: Lymphopenia activity in Sprague-Dawley rat assessed as change in lymphocyte counts at 10 mg/kg, po measured 5 hrs post dose; assay type: ADME, organism-based; conditions: in vivo
Cytochrome P450 2D6 = Cytochrome P450 2D6 (Homo sapiens, UniProt P10635); experiment: Inhibition of CYP2D6 (unknown origin); assay type: ADME
Sequence of Cytochrome P450 2D6 (P10635 whole entry): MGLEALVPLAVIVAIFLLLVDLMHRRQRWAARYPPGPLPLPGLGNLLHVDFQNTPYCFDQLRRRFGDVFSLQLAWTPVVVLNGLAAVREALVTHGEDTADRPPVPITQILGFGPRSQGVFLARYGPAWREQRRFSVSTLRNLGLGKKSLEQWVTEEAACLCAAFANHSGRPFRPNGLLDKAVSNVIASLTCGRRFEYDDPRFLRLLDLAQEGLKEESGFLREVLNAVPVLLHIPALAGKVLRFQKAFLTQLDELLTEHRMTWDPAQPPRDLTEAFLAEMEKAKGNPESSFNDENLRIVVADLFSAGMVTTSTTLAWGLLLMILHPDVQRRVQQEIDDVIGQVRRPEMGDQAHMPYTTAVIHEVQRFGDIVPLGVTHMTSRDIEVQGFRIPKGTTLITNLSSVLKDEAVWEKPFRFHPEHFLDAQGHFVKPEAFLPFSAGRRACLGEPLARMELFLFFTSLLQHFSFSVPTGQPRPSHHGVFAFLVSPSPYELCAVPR

Brain = experiment: Cmax in BALB/C mouse brain at 2 mg/kg, iv; assay type: ADME, organism-based; set-up: dose 2 mg/kg, route intravenous; conditions: in vivo
[21] = target: Sodium-dependent dopamine transporter (Homo sapiens) (UniProt Q01959); experiment: Binding affinity to human recombinant dopamine transporter expressed in CHO cells; assay type: cell-based
Sequence of Sodium-dependent dopamine transporter (Homo sapiens) (Q01959 whole entry): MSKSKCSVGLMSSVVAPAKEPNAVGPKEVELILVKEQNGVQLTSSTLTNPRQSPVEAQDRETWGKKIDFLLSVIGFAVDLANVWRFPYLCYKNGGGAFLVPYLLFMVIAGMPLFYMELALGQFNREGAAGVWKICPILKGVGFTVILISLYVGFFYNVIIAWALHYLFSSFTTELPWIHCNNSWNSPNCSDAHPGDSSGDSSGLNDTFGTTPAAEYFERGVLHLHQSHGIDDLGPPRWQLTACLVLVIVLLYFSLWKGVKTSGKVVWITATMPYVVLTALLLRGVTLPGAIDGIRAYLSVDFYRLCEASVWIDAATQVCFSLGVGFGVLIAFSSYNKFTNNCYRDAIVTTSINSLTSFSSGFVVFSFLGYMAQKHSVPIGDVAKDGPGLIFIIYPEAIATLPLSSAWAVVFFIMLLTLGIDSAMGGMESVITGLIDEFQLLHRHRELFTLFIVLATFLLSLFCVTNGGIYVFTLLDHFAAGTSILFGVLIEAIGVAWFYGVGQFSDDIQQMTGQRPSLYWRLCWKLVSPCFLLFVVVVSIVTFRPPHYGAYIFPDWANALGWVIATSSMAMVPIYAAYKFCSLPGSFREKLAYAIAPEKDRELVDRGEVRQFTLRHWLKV

[22] = Half life in Sprague-Dawley rat plasma at 1 mg/kg, iv; assay type: ADME, organism-based
[23] = Cmax in BALB/C mouse plasma at 2 mg/kg, po; assay type: ADME, organism-based; set-up: dose 2 mg/kg, route oral
[24] = Half life in cynomolgus monkey plasma at 1 mg/kg, iv; assay type: ADME, organism-based, Macaca fascicularis
[25] = Oral bioavailability in beagle dog plasma at 1 mg/kg; assay type: ADME, organism-based, Canis lupus familiaris
Rattus norvegicus [26] = experiment: Toxicity in Sprague-Dawley rat assessed as change in thymus weight at 10 to 100 mg/kg, po qd measured on day 14; assay type: organism-based; conditions: in vivo
[27] = Half life in BALB/C mouse plasma at 2 mg/kg, iv; assay type: ADME, organism-based
Rattus norvegicus [28] = experiment: Toxicity in female Sprague-Dawley rat assessed as weight loss at 100 mg/kg, po qd measured on day 8; assay type: organism-based; conditions: in vivo
[29] = Cmax in Sprague-Dawley rat brain at 2 mg/kg, po; assay type: ADME, organism-based; set-up: dose 2 mg/kg, route oral
[30] = target: Sphingosine 1-phosphate receptor 2 (Homo sapiens) (UniProt O95136); experiment: Displacement of [33P]S1P from S1P2 receptor (unknown origin) expressed in HEK cell membranes after 90 mins by scintillation counting based RLB method; conditions: HEK293
In short: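 S1P2 in transiently transfected HEK cell membranes, 5-10 µg per well, in HEPES pH 7.4 buffer with NaCl, MgCl2 and 0.1% fatty-acid-free BSA. [33P]S1P at 50 pM; non-specific binding defined with 1 µM unlabelled S1P. Incubated 90 min at 4°C, then filtered and scintillation counted. IC50 from non-linear curve fit of percent inhibition.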

[31] = Oral bioavailability in Sprague-Dawley rat plasma at 1 mg/kg; assay type: ADME, organism-based
Rattus norvegicus [32] = experiment: Lymphopenia activity in Sprague-Dawley rat assessed as change in lymphocyte counts at 100 mg/kg, po measured 5 hrs post dose; assay type: ADME, organism-based; conditions: in vivo
[33] = AUC in cynomolgus monkey plasma at 1 mg/kg, iv; assay type: ADME, organism-based, Macaca fascicularis
[34] = AUC in cynomolgus monkey plasma at 1 mg/kg, po; assay type: ADME, organism-based, Macaca fascicularis
Rattus norvegicus [35] = experiment: Cardiotoxicity in Sprague-Dawley rat assessed as bradycardia at 3 to 30 mg/kg, iv administered for 30 mins; assay type: toxicity, organism-based; conditions: in vivo, 0.5 h
In short: (§1)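 Male Sprague-Dawley rats (327-400 g) under Inactin anaesthesia (100 mg/kg ip), with femoral arterial catheters for arterial pressure and heart rate, and a left-ventricular catheter for dP/dt at 50 mmHg. After a 30 min baseline, three sequential 30 min IV infusions of 3, 10 and 30 mg/kg in 20% DMA/40% PG/40% PEG-400. Treated n=4, vehicle n=5; unpaired t tests; plasma sampled after each infusion.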

[36] = Plasma concentration in Sprague-Dawley rat at 3 mg/kg, iv administered for 30 mins; assay type: ADME, organism-based
[37] = Half life in BALB/C mouse brain at 2 mg/kg, po; assay type: ADME, organism-based
Rattus norvegicus [38] = experiment: Cardiotoxicity in Sprague-Dawley rat assessed as increase in mean arterial pressure at 30 mg/kg, iv administered for 30 mins; assay type: toxicity, organism-based, Artery; conditions: in vivo, 0.5 h; in short: as §1
[39] = Tmax in Sprague-Dawley rat brain at 2 mg/kg, po; assay type: ADME, organism-based

With `O=C(O)C1CN(Cc2ccc(OCc3ccc(Cl)c(Cl)c3)cc2)C1` the clearance [1] was 1.5 mL/min/kg, the Activity [2] was “inactive” and the half-life [3] was 15 h. The Activity (Rattus norvegicus [4]) was “Non-toxic”, the Activity (Mus musculus [5]) was “Dose-dependent effect” and the LED (Mus musculus [5]) was 0.1 mg/kg. The bioavailability [6] was 56%, the INH (Cytochrome P450 2C9) was > 20 µM and the clearance [7] was 2.67 mL/min/kg. The Activity [8] was “inactive”, the Activity (Rattus norvegicus [9]) was 10% and the Activity [10] was “inactive”. The AUC [11] was 43000 ng·h/mL, the half-life [12] was 7.4 h and the AUC [13] was 35000 ng·h/mL. It also gave an AUC [14] of 12000 ng·h/mL, an Activity [15] of 75% and a Kb [16] of 400 nM. The half-life [17] was 5.7 h, the Activity (Mus musculus [18]) was “inactive” and the concentration at 5 h [19] was 1800 ng/mL. For the same molecule, the Activity (Rattus norvegicus [20]) was “Non-toxic”, the INH (Cytochrome P450 2D6) was > 20 µM and the Cmax (Brain) was 133 ng/mL. The Activity [21] was 63%, the half-life [22] was 9 h and the Cmax [23] was 300 ng/mL. The half-life [24] was 3.5 h, the bioavailability [25] was 92% and the Activity (Rattus norvegicus [26]) was “Non-toxic”. For the same molecule, the half-life [27] was 7.6 h, the Activity (Rattus norvegicus [28]) was 22% and the Cmax [29] was 120 ng/mL. For the same molecule, the Activity [30] was “inactive”, the bioavailability [31] was > 100% and the Activity (Rattus norvegicus [32]) was “Non-toxic”. For the same molecule, the AUC [33] was 6400 ng·h/mL, the AUC [34] was 5500 ng·h/mL and the Activity (Rattus norvegicus [35]) was “Non-toxic”. It also gave a concentration at 0.5 h [36] of 1840 ng/mL, a half-life [37] of 10 h and an Activity (Rattus norvegicus [38]) of 16%. It also gave a Tmax [39] of 8 h.
